One series has as its system SCC114. Nature of the series: (§1) Cytotoxicity against human SCC114 cells by phenotype-based spindle multipolarity assay. The class given is functional, cell-based.
The subject of series [1] is Trichophyton rubrum. The series is described as follows: Antifungal activity against Trichophyton rubrum IBT 29284 at 50 uM after 7 days by micro broth dilution method. The class given is functional. The gist of the method:
(§2)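 T. rubrum IBT29284 was tested by broth microdilution using a 4-fold dilution series of 10 concentrations from 50 μM down to 0.2 μM, with 1% DMSO. The inoculum followed CLSI M38-A2, set to OD530 0.90–1.5 and diluted 50-fold in RPMI/MOPS at pH 7.00. Incubation was 7 days at 37 °C, read by OD. IC50 came from a variable-slope sigmoidal fit.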

Series [2] concerns Trichophyton mentagrophytes. The series is described as follows: Antifungal activity against Trichophyton mentagrophytes IBT 2724 at 50 uM after 7 days by micro broth dilution method. The class given is functional. Particulars: for inhibition at 50 µM: IBT 2724, 168 h. The gist of the method: (§3)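 T. mentagrophytes IBT2724 was tested by broth microdilution using an 8-fold dilution series of 10 concentrations from 50 μM down to 0.4 μM, with 1% DMSO. The inoculum was prepared per CLSI M38-A2, adjusted to OD530 0.90–1.5 and diluted 50-fold in RPMI/MOPS at pH 7.00. Plates ran 7 days at 37 °C with an OD read-out. IC50 came from a variable-slope sigmoidal fit.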
On the technique in general: Broth dilution looks for growth in wells or tubes with falling amounts of substance.

The subject of series [3] is MDA-MB-231. The series is described as follows: Cytotoxicity against human MDA-MB-231 cells assessed as cell viability at 50 uM after 48 hrs by MTT assay. The class given is functional. Particulars: for inhibition at 50 µM: MDA-MB-231, 48 h. Summed up:
(§4)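 MDA-MB-231 cells were grown in L-15 with 10% FCS at 37 °C and seeded at (2-3) × 10^4 per well. Exposure was 24 and/or 48 h, then MTT for at least 4 h, with absorbance read at 570/630 nm. Each condition had at least 3 replicates, reported as mean ± SD of a representative experiment repeated at least three times.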
In general terms: Formazan colour is commonly taken as a measure of viable cells.

Series [4] concerns MDA-MB-231. Nature of the series: Ratio of griseofulvin IC50 to compound IC50 for human MDA-MB-231 cells. It counts as functional.
The subject of series [5] is MDA-MB-231. The series is described as follows: Cytotoxicity against human MDA-MB-231 cells assessed as cell viability after 48 hrs by MTT assay. It counts as functional, cell-based. Particulars: MDA-MB-231, 48 h. The gist of the method:
as §4

For series [6], the system named is Trichophyton mentagrophytes. Nature of the series: Antifungal activity against Trichophyton mentagrophytes IBT 2724 after 7 days by micro broth dilution method. The class given is functional, organism-based. Particulars: IBT 2724, 168 h. Summed up:
as §3

Series [7] in a line: Drug degradation in phosphate buffered saline at pH 7.4 assessed as compound hydrolysis after 48 hrs. Particulars: read-out: Drug degradation. The class given is physicochemical. The gist of the method: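 Oximes were held in PBS at pH 7.4 for 48 h, and hydrolysis to the parent ketones was monitored.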
The subject of series [8] is Trichophyton rubrum. Nature of the series: Antifungal activity against Trichophyton rubrum IBT 29284 after 7 days by micro broth dilution method. The class given is functional, organism-based. Particulars: IBT 29284, 168 h. The gist of the method: as §2
A short description of series [9]: as §1. It counts as functional, cell-based.
The next series relates to HeLa. The series is described as follows: Cytotoxicity against human HeLa cells. It counts as functional, cell-based.
The subject of the next series is V79. Nature of the series: Cytotoxicity against Chinese hamster V79 cells. The class given is functional, cell-based. Particulars: Cricetulus griseus.

The record followed here is ChEMBL document CHEMBL1955834, “Disparate SAR data of griseofulvin analogues for the dermatophytes Trichophyton mentagrophytes, T. rubrum, and MDA-MB-231 cancer cells” (J Med Chem, 2012).

Structures are written as SMILES. The source made the active and inactive calls. The calls are words filed in the database; no cut-off is given here.

One may read the inhibition as the percentage by which the read-out fell short of the control. On to `CCOC1=CC(=O)[C@@]2(Oc3c(Cl)c(OC)cc(OC)c3C2=O)[C@H](C)C1`, for which the inhibition entry with SCC114 and in the series on Trichophyton rubrum [1] was “inactive” throughout. Further, the inhibition at 50 µM (in series [2]; with MDA-MB-231 [3]) was less than 50% in each case.

Usually IC50 stands for the midpoint of a concentration-inhibition curve. As for `COC(=O)C1=CC(=O)C=C(OC)[C@]12Oc1c(Cl)c(C)c(Cl)c(O)c1C2=O`, the “Ratio IC50” value with MDA-MB-231 [4] was found to be 2. Further, the inhibition result (with Trichophyton rubrum [1]; in series [2]) was “inactive” each time. In addition, the IC50 in the series on MDA-MB-231 [5] was 9.9 µM.

With `COc1cc(OC)c2c(c1Cl)O[C@]1(C2=O)C(OCc2ccccc2)=C/C(=N\O)C[C@H]1C`, the values for the 50% inhibitory concentration (IC50) (in [6]; in the series with MDA-MB-231 [5]; in the series with Trichophyton rubrum [8]) were 0.3 µM, 1.4 µM and 7.9 µM, respectively. Further, the degraded at 48 h in [7] is less than 5%.

In the case of `COc1cc(OC)c2c(c1Cl)O[C@@]1(C(=O)C=C(OCC3CC3)C[C@H]1C)C2=O`, the inhibition result in the series with SCC114 and in the series on Trichophyton rubrum [1] was “inactive” throughout. Besides, in the series with MDA-MB-231 [5], the half-inhibitory concentration (IC50) is 52 µM. This compound gave an inhibition at 50 µM in [2] of less than 50%.

In the case of `COC1=CC(=O)C[C@@H](C)[C@]12Oc1c(Cl)c(OC)cc(OC)c1C2=O` [GRISEOFULVIN], the IC50 is 20 µM in series [9]; 0.058 µM in [6]; 25 µM in the series on HeLa; 8 µM with V79; 18 µM in the series on MDA-MB-231 [5]; 0.38 µM in the series on Trichophyton rubrum [8].

Turning to `COc1cc(OC)c2c(c1Cl)O[C@]1(C2=O)C(OCc2cccc3ccccc23)=C/C(=N\O)C[C@H]1C`, the inhibition result (with Trichophyton rubrum [1]; in [2]) was “inactive” each time. In addition, the IC50 in the series on MDA-MB-231 [5] was determined as 8.3 µM. Further, the degraded at 48 h in [7] was less than 5%.

In the case of `COC1=CC(=O)[C@@]2(Oc3c(Cl)c(OC)cc(OC)c3C2=O)[C@H](C)C1`, the inhibition entry (in the series on SCC114; with Trichophyton rubrum [1]; in series [2]; in the series with MDA-MB-231 [3]) was “inactive” in each case.

In the case of `CCCOC1=CC(=O)C[C@@H](C)[C@]12Oc1c(Cl)c(OC)cc(OC)c1C2=O`, the IC50 in [6] is 0.05 µM; with V79 it was 0.7 µM; with MDA-MB-231 [5] it was 16 µM; with Trichophyton rubrum [8] it was 0.62 µM.

As to `COc1cc(OC)c2c(c1Cl)O[C@]1(C2=O)C(OCc2ccc(COC3=CC(=O)C[C@@H](C)[C@]34Oc3c(Cl)c(OC)cc(OC)c3C4=O)cc2)=CC(=O)C[C@H]1C`, in the series with MDA-MB-231 [4], the “Ratio IC50” value was determined as 2. Moreover, the inhibition result (in the series on Trichophyton rubrum [1]; in series [2]) was “inactive” in each case. In addition, the IC50 with MDA-MB-231 [5] worked out at 8.5 µM.

For `COc1cc(OC)c2c(c1Cl)O[C@@]1(C(=O)C=C(OC(C)C)C[C@H]1C)C2=O`, the inhibition result with SCC114 and with Trichophyton rubrum [1] was “inactive” throughout. Moreover, the IC50 in the series on MDA-MB-231 [5] was found to be 48 µM. The inhibition at 50 µM in series [2] was less than 50%.

As for `COc1cc(OC)c2c(c1Cl)O[C@@]1(C(=O)C=C(OC3CCCC3)C[C@H]1C)C2=O`, the inhibition entry with SCC114 and with Trichophyton rubrum [1] was “inactive” in each case. In addition, in the series on MDA-MB-231 [5], the half-maximal inhibitory concentration (IC50) came out at 27 µM. This compound came in with an inhibition at 50 µM in series [2] of less than 50%.

On to `COc1cc(OC)c2c(c1Cl)O[C@@]1(C(=O)C=C(OCc3ccccc3)C[C@H]1C)C2=O`, for which the inhibition result in the series with SCC114 and with Trichophyton rubrum [1] was “inactive” each time. The inhibition at 50 µM (in series [2]; in the series on MDA-MB-231 [3]) was less than 50% each time.

For the compound `COC1=C/C(=N\O)C[C@@H](C)[C@]12Oc1c(Cl)c(OC)cc(OC)c1C2=O`, the IC50 came out at 0.19 µM in series [6], 12 µM in the series with MDA-MB-231 [5] and 1.3 µM in the series with Trichophyton rubrum [8]. For the same compound, the degraded at 48 h in series [7] is less than 5%.
